According to ChEMBL document CHEMBL1126685, “Bronchodilator activity of xanthine derivatives substituted with functional groups at the 1- or 7-position” (J Med Chem, 1993):

Experiments:
Adenosine receptor A1 = target: T1, Adenosine receptor A1 (Cavia porcellus, UniProt P47745); experiment: Binding affinity against adenosine A1 receptor of cerebral cortex using [3H]CPX as a radioligand; assay type: tissue-based
T1 sequence (P47745 whole entry): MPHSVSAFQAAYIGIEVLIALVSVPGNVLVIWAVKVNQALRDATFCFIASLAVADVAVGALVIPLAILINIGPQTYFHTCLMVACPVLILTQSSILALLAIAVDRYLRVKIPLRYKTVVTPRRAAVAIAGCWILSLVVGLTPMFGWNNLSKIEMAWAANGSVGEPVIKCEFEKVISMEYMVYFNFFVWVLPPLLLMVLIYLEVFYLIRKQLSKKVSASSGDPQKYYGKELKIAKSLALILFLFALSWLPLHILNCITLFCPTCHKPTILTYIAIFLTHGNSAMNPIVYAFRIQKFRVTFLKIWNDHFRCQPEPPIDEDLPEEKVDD

Cavia porcellus [1] = organism: Cavia porcellus; experiment: Effective concentration required in vitro for heart stimulation (right atrium) in guinea pig; assay type: functional; settings: Cardiac atrium
Summary of the method: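 Isolated right atrium of male Hartley guinea pigs, 25 °C Krebs-Henseleit gassed 95% O2–5% CO2, 0.5 g tension; cumulative concentrations; beating rate via cardiometer triggered by isometric contraction. EC15 = concentration raising rate 15% above unstimulated; 3–5 experiments.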

Cavia porcellus [2] = organism: Cavia porcellus; experiment: Effective concentration required in vitro for tracheal muscle (from male Hartley guinea pigs) relaxation; assay type: functional; settings: Trachea
Summary of the method: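 Tracheal ring chains from male Hartley guinea pigs (300–500 g), 37 °C Krebs-Henseleit pH 7.4, 95% O2–5% CO2, 0.5 g tension, spontaneous tone; cumulative compound addition, isotonic recording.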

[3] = Bronchoselectivity expressed as ratio of stimulatory activity in the right atrium (EC15) to relaxant activity in the tracheal muscle (EC50); assay type: functional, Cardiac atrium
[4] = target: cyclic AMP phosphodiesterase (guinea pig); experiment: Inhibition of cyclic AMP-phosphodiesterase ( PDE) in the supernatant of tracheal muscle homogenate
[5] = target: Adenosine A2 receptor (guinea pig); experiment: Binding affinity against adenosine A2 receptor of striatal membrane using [3H]CGS-21680 as a radioligand

Ki (Adenosine receptor A1) [µM] | EC50 (Cavia porcellus [2]) [µM] | Ki [4] [µM] | Ki [5] [µM] | Compound | EC15 (Cavia porcellus [1]) [µM] | Selectivity [3]
> 200 | > 100 |  |  | CCCn1c(=O)n(C)c(=O)c2c1ncn2CCC(N)=O | > 100 | 
6.6 | 35.3 | 16.5 | 12.8 | CCCn1c(=O)n(C)c(=O)c2c1ncn2CC#N | > 100 | 2.8
11.2 | 3.5 | 13 | 144 | CCCn1c(=O)n(CCC(C)=O)c(=O)c2[nH]cnc21 | 27 | 7.7
88.6 | 27.6 | 46 | > 200 | CCCn1c(=O)n(C)c(=O)c2c1ncn2CCC#N | > 100 | 3.6
> 200 | > 100 | > 200 | > 200 | CCCn1c(=O)n(C)c(=O)c2c1ncn2CCC(=O)O | > 100 | 1
30 | 12.2 | 32.8 | > 200 | CCCn1c(=O)n(C)c(=O)c2c1ncn2CCC(C)=O | > 100 | 8.2
> 200 | > 100 | > 200 | > 200 | CCCn1c(=O)n(C)c(=O)c2c1ncn2CCCN(C)C | > 100 | 1
112 | 22.6 | 26.2 | > 200 | CCCn1c(=O)n(C)c(=O)c2c1ncn2CCCO | > 100 | 4.4
> 200 | > 100 |  |  | CCCn1c(=O)n(C)c(=O)c2c1ncn2CC(=O)O | > 100 | 
15.4 | 11.2 |  |  | C=CCn1cnc2c1c(=O)n(C)c(=O)n2CCC | 22.4 | 

Continued, molecule first:

Compound | Ki (Adenosine receptor A1) [µM] | EC50 (Cavia porcellus [2]) [µM] | Ki [4] [µM] | Ki [5] [µM] | EC15 (Cavia porcellus [1]) [µM] | Selectivity [3]
C=CCn1c(=O)c2[nH]cnc2n(CCC)c1=O | 1.7 | 1.6 | 27.3 | 11.8 | 5.4 | 3.4
CCCn1c(=O)n(CC(=O)O)c(=O)c2[nH]cnc21 | > 200 | 41 | > 200 | > 200 | > 100 | 2.4
CCCn1c(=O)n(CCC(N)=O)c(=O)c2[nH]cnc21 | 31.5 | 13.1 | 56.3 | > 200 | 31.2 | 2.4
CCCn1c(=O)n(CCCO)c(=O)c2[nH]cnc21 | 12 | 5.1 | 12.6 | 68.7 | 26.4 | 5.2
CCCn1c(=O)n(CC(N)=O)c(=O)c2[nH]cnc21 | 39.7 | > 100 |  |  | > 100 | 
CCCn1c(=O)n(C)c(=O)c2c1ncn2CC |  |  |  |  | > 100 | 
CCCn1c(=O)n(CCO)c(=O)c2[nH]cnc21 | 50 | 0.51 | 14.1 | > 200 | 2 | 3.9
CCCn1c(=O)n(CCC(=O)O)c(=O)c2[nH]cnc21 | > 200 | 21.2 | 60 | > 200 | > 100 | 4.7
CCCn1c(=O)n(CC#N)c(=O)c2[nH]cnc21 | 2.1 | 4.2 |  |  | 1.7 | 
CCCn1c(=O)n(CCCN(C)C)c(=O)c2[nH]cnc21 | 43.2 | 20.5 | 92 | > 200 | > 100 | 4.9
CCCn1c(=O)n(CCC#N)c(=O)c2[nH]cnc21 | 15.9 | 1.7 | 40.8 | 162 | 4.3 | 2.5
CCCn1c(=O)n(CC)c(=O)c2[nH]cnc21 |  | 1.3 |  | 3.9 | 6.1 | 4.7
